Laboratory results reported in ChEMBL document CHEMBL3525991, “Metabolic transformation of antitumor acridinone C-1305 but not C-1311 via selective cellular expression of UGT1A10 increases cytotoxic response: implications for clinical use” (Drug Metab Dispos, 2013).
Calls of active or inactive are those of the source. The calls are words filed in the database; no cut-off is given here.

Experiments:
[1] = Cell cycle arrest in human KB3 cells assessed as distribution at G2/M phase at 8 uM after 24 hrs by propidium iodide staining-based FACS flow cytometric analysis; assay type: functional
[2] = molecular target: T1, UDP-glucuronosyltransferase 1A10 (Homo sapiens, UniProt Q9HAW8); assay: Drug metabolism in human KB3 cells overexpressing human UGT1A10 assessed as enzyme-mediated metabolites formation at 30 uM for 24 to 72 hrs by HPLC analysis; assay type: ADME, cell-based; conditions: kb3, 30 µM
T1 sequence (Q9HAW8 whole entry): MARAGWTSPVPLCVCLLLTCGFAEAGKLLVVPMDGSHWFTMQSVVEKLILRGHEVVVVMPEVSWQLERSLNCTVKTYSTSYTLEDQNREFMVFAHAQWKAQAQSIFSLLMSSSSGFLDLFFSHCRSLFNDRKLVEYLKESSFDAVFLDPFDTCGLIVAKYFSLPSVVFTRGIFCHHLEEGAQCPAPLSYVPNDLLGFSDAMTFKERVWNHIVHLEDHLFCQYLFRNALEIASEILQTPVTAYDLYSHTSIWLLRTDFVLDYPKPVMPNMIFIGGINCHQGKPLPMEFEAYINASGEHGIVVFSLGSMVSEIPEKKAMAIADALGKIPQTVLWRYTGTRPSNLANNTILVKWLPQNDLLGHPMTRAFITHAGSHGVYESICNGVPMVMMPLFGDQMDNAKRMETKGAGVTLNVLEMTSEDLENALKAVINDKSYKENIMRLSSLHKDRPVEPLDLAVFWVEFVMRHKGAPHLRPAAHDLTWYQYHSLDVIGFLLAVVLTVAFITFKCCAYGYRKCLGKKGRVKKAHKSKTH
Method in brief: (§1)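 Untransfected KB-3, or cells electroporated 24 h earlier with UGT1A10 or UGT2B4 plasmid, grown to 80% confluence and treated with 30 μM drug for 24, 48 or 72 h. Cells plus medium collected, washed, sonicated in ice-cold 60% methanol. Reverse-phase HPLC at 1 ml/min in 50 mM ammonium formate pH 3.2, with a 15–80% methanol gradient over 25 min, then to 100%. Positive-ion ESI-MS.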

[3] = Cytotoxicity against human KB3 cells expressing pcDNA3.1 assessed as decrease in cell viability after 72 hrs by MTT assay; assay type: functional, cell-based; conditions: KB3, 72 h
Method in brief: (§2)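 KB-3 cells electroporated with 5 μg plasmid (UGT1A10-pcDNA3.1, UGT2B4-pIRES or empty pcDNA3.1), cotransfected with GFP (140 V, 250 μF). Used 24 h later at 2000/well. Next day, drug up to 10 μM in 0.1% DMSO for 72 h. MTT read at 540 nm after 4 h. Triplicates, relative to vehicle. IC50 is 50% of control absorbance.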

[4] = molecular target: T1, UDP-glucuronosyltransferase 1A10; assay: Drug metabolism in human KB3 cells overexpressing human UGT1A10 assessed as enzyme-mediated metabolites formation at 30 uM for 24 to 72 hrs by HPLC analysis and electrospray ionization-mass spectrometry; assay type: ADME, cell-based; conditions: kb3, 30 µM; method in brief: as §1
[5] = Cell cycle arrest in human KB3 cells assessed as reduction of cells at G1 phase at 8 uM after 24 hrs by propidium iodide staining-based FACS flow cytometric analysis; assay type: functional
[6] = Drug metabolism in human KB3 cells assessed as retention time at 30 uM for 24 to 72 hrs by HPLC analysis; assay type: ADME, cell-based; conditions: kb3, 30 µM; method in brief: as §1
[7] = Cytotoxicity against human KB3 cells assessed as decrease in cell viability after 72 hrs by MTT assay; assay type: functional, cell-based; conditions: KB3, 72 h
Method in brief: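 KB-3 (HeLa variant) cells, untransfected, in DMEM with 10% FBS at 37 °C, 5% CO2, seeded 2000/well. Next day, drug added at concentrations up to 10 μM, final 0.1% DMSO; vehicle controls. MTT read at 540 nm after 4 h, following DMSO solubilisation. Triplicate points, relative to vehicle. IC50 is the concentration giving 50% of control absorbance. Repeated independently.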

[8] = Cell cycle arrest in human KB3 cells assessed as distribution at subG1 DNA content at 8 uM after 72 hrs by propidium iodide staining-based FACS flow cytometric analysis (reference value: 3.4%); assay type: functional
[9] = Cell cycle arrest in human KB3 cells overexpressing human UGT1A10 assessed as distribution at subG1 DNA content at 8 uM after 24 hrs by propidium iodide staining-based FACS flow cytometric analysis (reference value: 3.4%); assay type: functional; conditions: in the assay text read “72 hrs” for “24 hrs”
Method in brief: (§3)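 KB-3 cells were electroporated with a UGT1A10 expression plasmid (140 V, 250 μF), co-transfected with GFP, and used 24 h later. At 80% confluence they received 8 μM or 3 μM compound, or 0.1% DMSO, for 24–72 h. Cells were fixed in ice-cold 70% ethanol, stained with PI/RNase for 30 min in the dark, and analysed by flow cytometry for DNA content; at least two experiments.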

[10] = Cytotoxicity against human KB3 cells expressing human UGT1A10 assessed as decrease in cell viability after 72 hrs by MTT assay; assay type: functional, cell-based; conditions: KB3, 72 h; method in brief: as §2
[11] = Cytotoxicity against human KB3 cells expressing human UGT2B4 assessed as decrease in cell viability after 72 hrs by MTT assay; assay type: functional, cell-based; conditions: KB3, 72 h; method in brief: as §2
[12] = Cell cycle arrest in human KB3 cells assessed as distribution at M phase at 8 uM after 48 to 72 hrs by propidium iodide staining-based FACS flow cytometric analysis; assay type: functional
[13] = Cell cycle arrest in human KB3 cells overexpressing human UGT1A10 assessed as accumulation of cells with 4N DNA content at 8 uM after 24 to 72 hrs by propidium iodide staining-based FACS flow cytometric analysis; assay type: functional; method in brief: as §3
[14] = Cell cycle arrest in human KB3 cells assessed as distribution at S phase at 8 uM after 24 hrs by propidium iodide staining-based FACS flow cytometric analysis; assay type: functional
[15] = Cell cycle arrest in human KB3 cells assessed as distribution at G2 phase at 8 uM after 48 to 72 hrs by propidium iodide staining-based FACS flow cytometric analysis; assay type: functional
[16] = molecular target: T2, UDP-glucuronosyltransferase 2B4 (Homo sapiens, UniProt P06133); assay: Drug metabolism in human KB3 cells overexpressing human UGT2B4 assessed as enzyme-mediated metabolites formation at 30 uM for 24 to 72 hrs by HPLC analysis; assay type: ADME, cell-based; conditions: kb3, 30 µM; method in brief: as §1
T2 sequence (P06133 whole entry): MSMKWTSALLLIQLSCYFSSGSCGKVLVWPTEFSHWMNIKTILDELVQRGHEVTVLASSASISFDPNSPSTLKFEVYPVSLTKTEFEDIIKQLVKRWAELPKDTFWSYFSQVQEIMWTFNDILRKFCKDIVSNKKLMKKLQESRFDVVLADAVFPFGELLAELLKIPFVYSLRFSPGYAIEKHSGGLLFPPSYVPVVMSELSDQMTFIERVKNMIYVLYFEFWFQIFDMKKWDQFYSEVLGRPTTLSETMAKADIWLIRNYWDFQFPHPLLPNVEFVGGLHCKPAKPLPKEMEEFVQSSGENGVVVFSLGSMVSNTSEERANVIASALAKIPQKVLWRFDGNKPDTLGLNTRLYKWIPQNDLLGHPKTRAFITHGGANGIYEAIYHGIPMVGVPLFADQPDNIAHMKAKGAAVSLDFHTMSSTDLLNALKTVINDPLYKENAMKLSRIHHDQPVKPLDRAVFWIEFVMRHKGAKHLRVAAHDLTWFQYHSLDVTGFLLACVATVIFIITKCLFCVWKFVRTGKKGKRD

[17] = Cell cycle arrest in human KB3 cells overexpressing human UGT1A10 assessed as accumulation of cells with 4N DNA content at 3 uM after 24 to 72 hrs by propidium iodide staining-based FACS flow cytometric analysis; assay type: functional; method in brief: as §3
[18] = Cell cycle arrest in human KB3 cells assessed as distribution at M phase at 3 uM after 24 hrs by propidium iodide staining-based FACS flow cytometric analysis; assay type: functional
[19] = Cell cycle arrest in human KB3 cells overexpressing human UGT1A10 assessed as distribution at subG1 DNA content at 3 uM after 24 hrs by propidium iodide staining-based FACS flow cytometric analysis (reference value: 3.4%); assay type: functional; conditions: in the assay text read “72 hrs” for “24 hrs”; method in brief: as §3
[20] = Cell cycle arrest in human KB3 cells assessed as distribution at S phase at 3 uM after 24 hrs by propidium iodide staining-based FACS flow cytometric analysis; assay type: functional
[21] = Cell cycle arrest in human KB3 cells assessed as distribution at G2 phase at 3 uM after 24 hrs by propidium iodide staining-based FACS flow cytometric analysis; assay type: functional
[22] = Cell cycle arrest in human KB3 cells assessed as distribution at subG1 DNA content at 3 uM after 72 hrs by propidium iodide staining-based FACS flow cytometric analysis (reference value: 3.4%)

Compound	Drug metabolism [2]	IC50 [3] [nM]	Drug metabolism [4]	Retention_time [6] [min]	IC50 [7] [nM]	IC50 [10] [nM]	IC50 [11] [nM]	Drug metabolism [16]	further results
CN(C)CCCNc1ccc2nnn3c4ccc(O)cc4c(=O)c1c23.Cl	metabolite_detected	260	metabolite_detected	18	263	180	261	metabolite_not_detected	Activity [1]: Active; Activity [5]: Active; Activity [8]: 18.7%; Activity [9]: 37.2%; Activity [12]: Active; Activity [13]: Active; Activity [14]: Active; Activity [15]: Active
CCN(CC)CCNc1ccc2ncn3c4ccc(O)cc4c(=O)c1c23.Cl	metabolite_detected	102	metabolite_detected	15	106	131	113	metabolite_not_detected	Activity [17]: Active; Activity [18]: Active; Activity [19]: 22.4%; Activity [20]: Active; Activity [21]: Active; Activity [22]: 16.9%
